In brackets after ≈: the same amount, converted by molar mass.
Assays:
[1] = Oral bioavailability in BALB/C mouse at 10 mg/kg by LC-MS/MS method; type: ADME, organism-based; settings: BALB/C, in vivo
In short: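 Bioavailability from single-dose iv (2 mg/kg, 5% DMSO/40% PEG400/55% saline) and oral gavage (10 mg/kg, 0.445% microcrystalline cellulose microsuspension) studies in BALB/C nude mice (N = 16 per arm); plasma at eight (po) or nine (iv) time points, LC-MS/MS, noncompartmental analysis.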

[2] = Clearance in BALB/C mouse at 10 mg/kg, po or 2 mg/kg, iv by LC-MS/MS method; type: ADME, organism-based; settings: in vivo
In short: (§1)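 Female-unspecified BALB/C nude mice (15−20 g, N = 16 per arm); iv bolus 2 mg/kg in 5% DMSO/40% PEG400/55% saline and/or oral gavage 10 mg/kg as 0.445% microcrystalline cellulose microsuspension. Blood sampled at nine (iv) or eight (po) time points into sodium heparin tubes; plasma by LC-MS/MS; noncompartmental analysis.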

[3] = Clearance in mouse liver microsomes at 1 uM incubated for 10 mins by LC-MS/MS method; type: ADME, Microsome
In short: (§2)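 Liver microsomes (human or mouse, 0.5 mg/mL) in 100 mM potassium phosphate pH 7.4 with 1 μM compound, prewarmed 10 min at 37 °C, started with NADPH (10 mM); stopped at 0, 3, 6, 9, 15, 30 min with ice-cold methanol containing tolbutamide internal standard; LC-MS/MS. Hepatic clearance (mL/min/kg) calculated from intrinsic clearance.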

[4] = molecular target: Histone deacetylase (Homo sapiens) (UniProt Q13547+O15379+Q9UBN7+Q92769+Q9UQL6+Q8WUI4+Q9BY41+Q96DB2+P56524+Q9UKV0+Q969S8); test: Inhibition of Class 1 histone deacetylase in human HeLa cells assessed as induction in p21 protein expression at 3 uM incubated for 16 hrs by luciferase reporter gene assay relative to HDAC inhibitor entinostat; type: cell-based; set-up: scale not given: the % may be the effect or the level left
[5] = Solubility in 50 mM phosphate buffer at pH 6.5 by HPLC method; type: physicochemical
In short: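 10 mM DMSO stock dried, residue redissolved in 50 mM phosphate buffer pH 6.5, stirred 1 h and shaken 2 h, left overnight, filtered and analysed by HPLC against calibration standards of 50−500 μM diluted from the DMSO stock.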

[6] = Volume of distribution at steady state in BALB/C mouse at 10 mg/kg, po or 2 mg/kg, iv by LC-MS/MS method; type: ADME, organism-based; set-up: unit not given here; settings: in vivo, read-out: Vdss
In short: (§3)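 Single-dose PK: iv bolus 2 mg/kg in 5% DMSO/40% PEG400/55% saline and/or oral gavage 10 mg/kg as 0.445% microcrystalline cellulose microsuspension; BALB/C nude mice (15−20 g, N = 16 per arm) or male Sprague−Dawley rats (250 ± 20 g, N = 3). Blood at eight (po) or nine (iv) time points into sodium heparin, plasma by LC-MS/MS, noncompartmental analysis.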

[7] = AUC in BALB/C mouse at 10 mg/kg, po or 2 mg/kg, iv by LC-MS/MS method; type: ADME, organism-based, Plasma; settings: BALB/C, plasma; in short: as §1
[8] = Half life in BALB/C mouse at 10 mg/kg, po or 2 mg/kg, iv by LC-MS/MS method; type: ADME, organism-based; settings: BALB/C, in vivo; in short: as §1
[9] = Cmax in BALB/C mouse at 10 mg/kg, po or 2 mg/kg, iv by LC-MS/MS method; type: ADME, organism-based; settings: BALB/C, in vivo; in short: as §1
[10] = Tmax in BALB/C mouse at 10 mg/kg, po or 2 mg/kg, iv by LC-MS/MS method; type: ADME, organism-based; settings: BALB/C, in vivo; in short: as §3
[11] = Clearance in human liver microsomes at 1 uM incubated for 10 mins by LC-MS/MS method; type: ADME, Microsome; in short: as §2
[12] = molecular target: T1, Cytochrome P450 1A2 (Homo sapiens, UniProt P05177); test: Inhibition of CYP1A2 in human liver microsomes in presence of NADPH by LC-MS/MS method; type: ADME, Microsome
T1 sequence (P05177 whole entry): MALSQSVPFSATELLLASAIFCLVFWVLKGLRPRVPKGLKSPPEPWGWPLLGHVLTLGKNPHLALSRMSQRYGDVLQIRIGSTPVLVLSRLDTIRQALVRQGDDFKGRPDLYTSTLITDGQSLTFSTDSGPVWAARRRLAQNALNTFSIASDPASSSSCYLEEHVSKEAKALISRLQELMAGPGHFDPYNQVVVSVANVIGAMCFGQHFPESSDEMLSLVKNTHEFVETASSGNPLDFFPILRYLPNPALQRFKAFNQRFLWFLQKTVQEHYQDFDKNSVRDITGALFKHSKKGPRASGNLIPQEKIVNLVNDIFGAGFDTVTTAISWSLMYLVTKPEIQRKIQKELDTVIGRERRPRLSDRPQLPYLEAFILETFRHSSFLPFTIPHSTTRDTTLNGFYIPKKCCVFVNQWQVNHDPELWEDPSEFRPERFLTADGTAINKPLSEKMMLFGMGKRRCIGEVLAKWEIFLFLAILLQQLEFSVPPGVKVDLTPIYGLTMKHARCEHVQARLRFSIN

[13] = molecular target: Cytochrome P450 2C19 (Homo sapiens, UniProt P33261); test: Inhibition of CYP2C19 in human liver microsomes in presence of NADPH by LC-MS/MS method; type: ADME, Microsome
[14] = molecular target: Cytochrome P450 2C9 (Homo sapiens, UniProt P11712); test: Inhibition of CYP2C9 in human liver microsomes in presence of NADPH by LC-MS/MS method; type: ADME, Microsome
[15] = molecular target: Cytochrome P450 3A4 (Homo sapiens, UniProt P08684); test: Inhibition of CYP3A4 in human liver microsomes in presence of NADPH by LC-MS/MS method; type: ADME, Microsome
[16] = molecular target: Cytochrome P450 2D6 (Homo sapiens, UniProt P10635); test: Inhibition of CYP2D6 in human liver microsomes in presence of NADPH by LC-MS/MS method; type: ADME, Microsome
[17] = tested on: HGC-27; type: functional, Homo sapiens
[18] = tested on: BGC-823; type: functional, Homo sapiens
[19] = tested on: SGC-7901; type: functional, Homo sapiens
[20] = tested on: MGC-803; type: functional, Homo sapiens
[21] = tested on: SK-HEP1; type: functional, Homo sapiens
[22] = tested on: Bel-7402; type: functional, Homo sapiens
[23] = tested on: SMMC-7721; type: functional, Homo sapiens

Sequence of Cytochrome P450 2D6 (P10635 whole entry): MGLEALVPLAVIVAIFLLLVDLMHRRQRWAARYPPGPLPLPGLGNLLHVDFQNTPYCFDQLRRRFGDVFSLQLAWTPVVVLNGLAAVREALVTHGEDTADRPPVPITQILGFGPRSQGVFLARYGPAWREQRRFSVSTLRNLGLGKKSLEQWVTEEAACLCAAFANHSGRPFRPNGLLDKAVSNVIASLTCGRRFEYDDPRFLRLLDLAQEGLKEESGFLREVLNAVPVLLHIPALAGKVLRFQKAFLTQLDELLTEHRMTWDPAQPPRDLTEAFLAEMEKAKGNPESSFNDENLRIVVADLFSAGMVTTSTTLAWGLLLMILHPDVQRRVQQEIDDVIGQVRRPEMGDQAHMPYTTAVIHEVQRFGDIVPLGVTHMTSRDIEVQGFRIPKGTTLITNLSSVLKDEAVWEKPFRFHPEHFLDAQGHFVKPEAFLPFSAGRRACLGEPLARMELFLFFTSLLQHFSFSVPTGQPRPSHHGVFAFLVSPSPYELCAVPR
Sequence of Cytochrome P450 2C19 (P33261 whole entry): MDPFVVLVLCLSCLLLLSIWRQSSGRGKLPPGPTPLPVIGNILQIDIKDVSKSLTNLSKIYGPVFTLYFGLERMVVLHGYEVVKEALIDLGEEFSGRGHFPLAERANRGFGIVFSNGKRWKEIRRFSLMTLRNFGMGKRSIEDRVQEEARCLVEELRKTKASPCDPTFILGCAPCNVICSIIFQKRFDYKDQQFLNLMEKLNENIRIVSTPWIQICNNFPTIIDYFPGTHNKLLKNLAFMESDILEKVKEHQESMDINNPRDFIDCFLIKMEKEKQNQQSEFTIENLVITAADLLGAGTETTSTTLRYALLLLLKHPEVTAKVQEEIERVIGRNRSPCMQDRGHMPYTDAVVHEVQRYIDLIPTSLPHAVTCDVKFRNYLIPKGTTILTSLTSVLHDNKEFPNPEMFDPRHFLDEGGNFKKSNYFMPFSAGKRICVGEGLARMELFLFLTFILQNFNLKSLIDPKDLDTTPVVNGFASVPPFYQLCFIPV
Sequence of Cytochrome P450 2C9 (P11712 whole entry): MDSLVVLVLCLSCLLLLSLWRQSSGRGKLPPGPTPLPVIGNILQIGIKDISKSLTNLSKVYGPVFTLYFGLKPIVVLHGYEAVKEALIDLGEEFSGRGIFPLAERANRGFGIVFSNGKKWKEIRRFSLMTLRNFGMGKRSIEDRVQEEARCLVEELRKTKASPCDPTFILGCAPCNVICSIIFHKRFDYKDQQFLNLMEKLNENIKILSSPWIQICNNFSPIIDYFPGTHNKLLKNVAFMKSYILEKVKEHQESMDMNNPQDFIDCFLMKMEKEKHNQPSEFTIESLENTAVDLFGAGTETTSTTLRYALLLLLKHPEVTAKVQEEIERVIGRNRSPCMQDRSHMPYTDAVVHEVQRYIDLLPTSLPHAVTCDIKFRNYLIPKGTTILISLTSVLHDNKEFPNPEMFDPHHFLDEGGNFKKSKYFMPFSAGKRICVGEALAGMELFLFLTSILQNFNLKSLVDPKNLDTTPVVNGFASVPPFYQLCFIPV
Sequence of Cytochrome P450 3A4 (P08684 whole entry): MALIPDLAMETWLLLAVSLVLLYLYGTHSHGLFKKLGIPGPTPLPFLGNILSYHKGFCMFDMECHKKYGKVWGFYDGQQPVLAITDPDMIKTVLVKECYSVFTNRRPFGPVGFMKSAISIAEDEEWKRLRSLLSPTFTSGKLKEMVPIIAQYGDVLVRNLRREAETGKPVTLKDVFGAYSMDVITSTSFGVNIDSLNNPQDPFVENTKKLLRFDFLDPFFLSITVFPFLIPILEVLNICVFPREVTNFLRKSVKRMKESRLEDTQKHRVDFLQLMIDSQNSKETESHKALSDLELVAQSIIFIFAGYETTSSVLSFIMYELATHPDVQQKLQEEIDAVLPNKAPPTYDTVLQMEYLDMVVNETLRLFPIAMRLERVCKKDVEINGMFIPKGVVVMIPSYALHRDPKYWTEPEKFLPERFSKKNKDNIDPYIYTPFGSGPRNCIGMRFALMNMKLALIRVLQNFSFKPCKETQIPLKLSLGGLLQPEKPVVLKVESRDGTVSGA

Nc1ccccc1NC(=O)/C=C/c1ccc(C(NCCO)C(=O)Nc2ccc(C(F)(F)F)cc2)cc1 (racemic)
bioavailability [1]: 71%
clearance [2]: 49 mL/min/kg
CLhep predicted at 1 µM [3]: 33 mL/min/kg
Activity [4]: 117%
solubility [5]: 5 µg/mL (≈ 10 µM)

CN(C)[C@H]1CCN(C(C(=O)Nc2ccc(C(F)(F)F)cc2)c2ccc(/C=C/C(=O)Nc3ccccc3N)cc2)C1 (some centres not stated)
bioavailability [1]: 21%
clearance [2]: 67 mL/min/kg
CLhep predicted at 1 µM [3]: 34 mL/min/kg
Activity [4]: 216%
solubility [5]: 610 µg/mL (≈ 1110 µM)

Nc1ccccc1NC(=O)/C=C/c1ccc([C@H]2CN(C3CCOCC3)C[C@@H]2C(=O)Nc2ccc(Cl)cc2)cc1 (racemic)
bioavailability [1]: 23%
Vd [6]: 5.6
clearance [2]: 39 mL/min/kg
AUC [7]: 1000 ng·h/mL
half-life [8]: 4.9 h
Cmax [9]: 315 ng/mL
Tmax [10]: 0.17 h
CLhep predicted at 1 µM [3]: 44 mL/min/kg
CLhep predicted at 1 µM [11]: 12 mL/min/kg
Activity [4]: 220%

CC(C)(O)CN1C[C@H](C(=O)Nc2ccc(Cl)cc2)[C@@H](c2ccc(/C=C/C(=O)Nc3ccccc3N)cc2)C1 (racemic)
IC50 [12]: 7 µM
IC50 [13]: 7 µM
IC50 [14]: 4 µM
IC50 [15]: 3 µM
IC50 [16]: 0.7 µM
bioavailability [1]: 100%
Vd [6]: 3.7
clearance [2]: 33 mL/min/kg
AUC [7]: 5650 ng·h/mL
half-life [8]: 6.5 h
Cmax [9]: 1100 ng/mL
Tmax [10]: 1 h
CLhep predicted at 1 µM [3]: 34 mL/min/kg
CLhep predicted at 1 µM [11]: 14 mL/min/kg
Activity [4]: 230%

CC(C)(C)N1C[C@H](C(=O)Nc2ccc(Cl)cc2)[C@@H](c2ccc(/C=C/C(=O)Nc3ccccc3N)cc2)C1 (racemic)
bioavailability [1]: 59%
Vd [6]: 31
clearance [2]: 60 mL/min/kg
AUC [7]: 813 ng·h/mL
half-life [8]: 6.8 h
Cmax [9]: 113 ng/mL
Tmax [10]: 2 h
CLhep predicted at 1 µM [3]: 20 mL/min/kg
CLhep predicted at 1 µM [11]: 8 mL/min/kg
Activity [4]: 160%

CC(C)N1C[C@H](C(=O)Nc2ccc(Cl)cc2)[C@@H](c2ccc(/C=C/C(=O)Nc3ccccc3N)cc2)C1 (racemic)
bioavailability [1]: 100%
Vd [6]: 32
clearance [2]: 86 mL/min/kg
AUC [7]: 2080 ng·h/mL
half-life [8]: 5.4 h
Cmax [9]: 331 ng/mL
Tmax [10]: 2 h
CLhep predicted at 1 µM [3]: 38 mL/min/kg
Activity [4]: 230%

Nc1ccccc1NC(=O)/C=C/c1ccc(C(NCCN2CCOCC2)C(=O)Nc2ccc(C(F)(F)F)cc2)cc1 (racemic)
bioavailability [1]: 11%
clearance [2]: 122 mL/min/kg
CLhep predicted at 1 µM [3]: 78 mL/min/kg
Activity [4]: 100%
solubility [5]: 32 µg/mL (≈ 56.4 µM)

Nc1ccccc1NC(=O)/C=C/c1ccc(C(C(=O)Nc2ccc(Br)cc2)N2CC[C@H](O)C2)cc1 (some centres not stated)
bioavailability [1]: 13%
clearance [2]: 8 mL/min/kg
CLhep predicted at 1 µM [3]: 52 mL/min/kg
Activity [4]: 150%
solubility [5]: 5 µg/mL (≈ 9.34 µM)

CC(C)(CO)N1C[C@H](C(=O)Nc2ccc(Cl)cc2)[C@@H](c2ccc(/C=C/C(=O)Nc3ccccc3N)cc2)C1 (racemic)
bioavailability [1]: 12%
Vd [6]: 6.6
clearance [2]: 27 mL/min/kg
AUC [7]: 743 ng·h/mL
half-life [8]: 1.1 h
Cmax [9]: 337 ng/mL
Tmax [10]: 2 h
CLhep predicted at 1 µM [3]: 40 mL/min/kg
CLhep predicted at 1 µM [11]: 12 mL/min/kg
Activity [4]: 260%

CN1C[C@H](C(=O)Nc2ccc(F)c(F)c2)[C@@H](c2ccc(/C=C/C(=O)Nc3ccccc3N)cc2)C1 (racemic)
bioavailability [1]: 29%
Vd [6]: 7.2
clearance [2]: 53 mL/min/kg
AUC [7]: 911 ng·h/mL
half-life [8]: 4 h
Cmax [9]: 262 ng/mL
Tmax [10]: 1 h
CLhep predicted at 1 µM [3]: 46 mL/min/kg
Activity [4]: 180%

CN1C[C@H](C(=O)Nc2ccccn2)[C@@H](c2ccc(/C=C/C(=O)Nc3ccccc3N)cc2)C1 (racemic)
CLhep predicted at 1 µM [3]: 40 mL/min/kg
CLhep predicted at 1 µM [11]: 8 mL/min/kg
Activity [4]: 140%

CN1C[C@H](C(=O)Nc2cccc(F)c2)[C@@H](c2ccc(/C=C/C(=O)Nc3ccccc3N)cc2)C1 (racemic)
CLhep predicted at 1 µM [3]: 56 mL/min/kg
CLhep predicted at 1 µM [11]: 6 mL/min/kg
Activity [4]: 190%

CN1C[C@H](C(=O)Nc2ccc(Cl)cc2)[C@@H](c2cnc(/C=C/C(=O)Nc3ccccc3N)cn2)C1 (racemic)
CLhep predicted at 1 µM [3]: 25 mL/min/kg
CLhep predicted at 1 µM [11]: 11 mL/min/kg
Activity [4]: > 300%

CN1C[C@H](C(=O)Nc2ccc(Cl)c(Cl)c2)[C@@H](c2ccc(/C=C/C(=O)Nc3ccccc3N)cc2)C1 (racemic)
CLhep predicted at 1 µM [3]: 36 mL/min/kg
CLhep predicted at 1 µM [11]: 14 mL/min/kg
Activity [4]: 160%

Nc1ccccc1NC(=O)c1ccc(CNC(=O)OCc2cccnc2)cc1 [ENTINOSTAT]
GI90 [17]: >30 µM
GI90 [18]: 7.1 µM
GI90 [19]: 2.5 µM
GI90 [20]: 8.9 µM
GI90 [21]: 13 µM
GI90 [22]: 8 µM
GI90 [23]: 11 µM

Source: ChEMBL document CHEMBL2177000, “Pharmacokinetic optimization of class-selective histone deacetylase inhibitors and identification of associated candidate predictive biomarkers of hepatocellular carcinoma tumor response” (J Med Chem, 2012)
